Experimental data as given in ChEMBL document CHEMBL5230083, “Novel 2, 5-diketopiperazine derivatives as potent selective histone deacetylase 6 inhibitors: Rational design, synthesis and antiproliferative activity” (Eur J Med Chem, 2020).
pIC50: −log10 of the molar value. Where a name gives a salt, the structure may show the parent alone. Calls of active or inactive are those of the source. The calls are words filed in the database; no cut-off is given here. Square brackets hold non-standard residues; d marks the D form. Peptide text beside a SMILES is read from it. * marks the point of attachment. Asu = N[C@@H](CCCCCC(=O)O)C(=O)O; X1 = CC(=O)[C@H](Cc1cnc[nH]1)N*; NHOH = ON*

Tests used:
Homo sapiens [1] = species on record: Homo sapiens; test: Selectivity index, ratio of IC50 for inhibition of HDAC8 (unknown origin) to IC50 for inhibition of HDAC6 (unknown origin)
Summary of the method: (§1)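 Ratio of IC50 values, each from a Fluor de Lys fluorogenic HDAC assay run in duplicate.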

RPMI-8226 = test: cells; format: functional, cell-based; settings: Homo sapiens, RPMI-8226, 72 h
Histone deacetylase 1 = Histone deacetylase 1 (Homo sapiens, UniProt Q13547); test: Inhibition of HDAC1 (unknown origin) using Fluor de lys as substrate by fluorescence based analysis
Sequence of Histone deacetylase 1 (Q13547 whole entry): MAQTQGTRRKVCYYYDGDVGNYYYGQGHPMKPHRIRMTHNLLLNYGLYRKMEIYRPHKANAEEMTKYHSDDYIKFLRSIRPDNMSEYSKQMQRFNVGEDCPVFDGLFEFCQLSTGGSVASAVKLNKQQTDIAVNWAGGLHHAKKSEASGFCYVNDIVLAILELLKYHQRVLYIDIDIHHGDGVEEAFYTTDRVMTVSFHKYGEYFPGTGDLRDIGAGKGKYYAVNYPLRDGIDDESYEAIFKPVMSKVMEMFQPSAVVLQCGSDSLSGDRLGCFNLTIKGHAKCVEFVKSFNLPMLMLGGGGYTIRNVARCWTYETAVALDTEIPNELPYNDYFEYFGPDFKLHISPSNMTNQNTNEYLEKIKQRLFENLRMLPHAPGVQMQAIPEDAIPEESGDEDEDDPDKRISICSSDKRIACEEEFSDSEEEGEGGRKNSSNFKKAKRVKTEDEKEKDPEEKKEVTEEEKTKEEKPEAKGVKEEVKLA

U-266 = test: cells; format: functional, cell-based; settings: Homo sapiens, U-266, 72 h
[2] = biological target: T1, Protein deacetylase HDAC6 (Homo sapiens, UniProt Q9UBN7); test: Inhibition of HDAC6 (unknown origin) using Fluor de lys as substrate by fluorescence based analysis
T1 sequence (Q9UBN7 whole entry): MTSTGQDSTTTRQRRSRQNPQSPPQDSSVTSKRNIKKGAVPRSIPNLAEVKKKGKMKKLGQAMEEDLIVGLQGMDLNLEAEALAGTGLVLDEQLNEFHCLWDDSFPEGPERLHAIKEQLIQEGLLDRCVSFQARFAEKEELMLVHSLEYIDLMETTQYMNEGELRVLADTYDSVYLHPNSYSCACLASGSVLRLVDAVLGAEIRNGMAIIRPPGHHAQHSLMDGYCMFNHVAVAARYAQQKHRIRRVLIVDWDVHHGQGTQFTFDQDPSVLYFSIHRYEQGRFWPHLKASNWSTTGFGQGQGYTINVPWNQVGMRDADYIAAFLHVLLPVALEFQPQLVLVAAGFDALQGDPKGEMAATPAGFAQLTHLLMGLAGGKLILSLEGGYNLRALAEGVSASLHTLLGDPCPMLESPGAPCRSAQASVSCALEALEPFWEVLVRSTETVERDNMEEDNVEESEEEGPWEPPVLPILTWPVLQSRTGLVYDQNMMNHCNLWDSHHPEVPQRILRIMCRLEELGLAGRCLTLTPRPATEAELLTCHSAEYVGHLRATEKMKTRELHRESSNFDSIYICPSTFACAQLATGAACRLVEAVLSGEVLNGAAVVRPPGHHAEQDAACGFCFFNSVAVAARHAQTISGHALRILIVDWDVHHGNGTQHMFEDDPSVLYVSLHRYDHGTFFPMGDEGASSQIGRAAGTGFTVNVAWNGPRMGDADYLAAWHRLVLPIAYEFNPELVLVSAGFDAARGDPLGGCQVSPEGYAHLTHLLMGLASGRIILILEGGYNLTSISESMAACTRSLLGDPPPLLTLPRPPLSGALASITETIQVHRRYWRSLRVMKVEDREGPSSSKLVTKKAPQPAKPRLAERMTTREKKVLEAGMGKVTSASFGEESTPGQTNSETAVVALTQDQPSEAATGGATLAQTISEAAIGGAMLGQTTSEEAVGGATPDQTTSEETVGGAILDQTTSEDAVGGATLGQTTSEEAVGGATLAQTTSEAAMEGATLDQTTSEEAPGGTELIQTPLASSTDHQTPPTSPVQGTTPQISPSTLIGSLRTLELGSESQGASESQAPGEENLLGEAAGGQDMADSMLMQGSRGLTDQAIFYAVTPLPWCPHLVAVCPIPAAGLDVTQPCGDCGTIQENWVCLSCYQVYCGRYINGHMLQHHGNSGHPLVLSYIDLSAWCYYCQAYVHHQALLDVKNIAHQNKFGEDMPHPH

Homo sapiens [3] = species on record: Homo sapiens; test: Selectivity index, ratio of IC50 for inhibition of HDAC1 (unknown origin) to IC50 for inhibition of HDAC6 (unknown origin); summary of the method: as §1
Histone deacetylase 8 = biological target: T2, Histone deacetylase 8 (Homo sapiens, UniProt Q9BY41); test: (§2) Inhibition of HDAC8 (unknown origin) using Fluor de lys as substrate by fluorescence based analysis
T2 sequence (Q9BY41 whole entry): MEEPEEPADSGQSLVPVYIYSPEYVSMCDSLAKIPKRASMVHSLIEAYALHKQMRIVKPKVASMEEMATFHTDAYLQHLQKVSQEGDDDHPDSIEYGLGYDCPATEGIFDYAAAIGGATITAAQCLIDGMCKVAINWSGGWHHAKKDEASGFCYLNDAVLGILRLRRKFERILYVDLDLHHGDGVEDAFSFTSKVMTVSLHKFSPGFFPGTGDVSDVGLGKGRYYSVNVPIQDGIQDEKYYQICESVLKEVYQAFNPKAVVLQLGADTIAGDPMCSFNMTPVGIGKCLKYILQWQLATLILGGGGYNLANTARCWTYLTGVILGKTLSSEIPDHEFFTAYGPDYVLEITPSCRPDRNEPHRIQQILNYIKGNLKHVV

[4] = Cytotoxicity against human HS5 cells assessed as inhibition of cell growth incubated for 72 hrs by alamar blue assay; format: toxicity, cell-based
Summary of the method: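 Cells were grown in IMDM with 20% FBS and penicillin/streptomycin at 37 °C in 5% CO2. Drug-treated cells were incubated 72 h. Alamar blue (1 mM solution) was then added for 5–6 h, and fluorescence read at 530/590 nm.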

[5] = Microsomal stability in human liver microsomes assessed as half life at 0.5 uM prewarmed for 5 mins followed by NADPH addition and measured for 90 mins by LC-MS/MS analysis; format: ADME, Microsome; settings: time 95 min
Summary of the method: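 Incubation held 0.8 mg/mL human liver microsomes, MgCl2, potassium phosphate buffer pH 7.4 and 0.5 μM compound. After 5 min prewarming at 37 °C, NADPH started the reaction.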

A549 [6] = test: Antiproliferative activity against human A549 cells assessed as inhibition of cell growth incubated for 72 hrs by alamar blue assay; format: functional, cell-based; settings: A549, 72 h
Summary of the method: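 Cells grown in IMDM with 20% FBS and penicillin/streptomycin at 37 °C, 5% CO2. Compound added to plated cells for 72 h. Alamar blue (1 mM solution) then added for 5–6 h, and fluorescence read at 530/590 nm. IC50 derived for single-agent treatment.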

A549 [7] = test: Antiproliferative activity against human A549 cells assessed as inhibition of cell growth incubated for 72 hrs in presence of (R)-4-((3,4-dibenzyl-2,5-dioxopiperazin-1-yl)methyl)-N-hydroxybenzamide by alamar blue assay; format: functional, cell-based; settings: A549, 72 h
Summary of the method: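 Alamar blue assay in IMDM/20% FBS at 37 °C, 5% CO2. Cells were exposed to the two agents together for 72 h, with 5–6 h Alamar blue and fluorescence at 530/590 nm. IC50 in combination was determined. CI50 = IC50Ac/IC50As + IC50Bc/IC50Bs, comparing combination with single-agent IC50s.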

[8] = Inhibition of full length HDAC1/MTA1 (162 to 354 residues) (unknown origin) transfected in HEK293F cells using BOC-Lys-AMC as substrate incubated for 30 mins by fluorescence based analysis; design: species or system Homo sapiens
[9] = biological target: Histone deacetylase 8 (Homo sapiens) (UniProt Q9BY41); test: as §2

Ratio IC50 (Homo sapiens [1])	pIC50 (RPMI-8226)	pIC50 (Histone deacetylase 1)	pIC50 (U-266)	pIC50 [2]	Ratio IC50 (Homo sapiens [3])	pIC50 (Histone deacetylase 8)	Compound	other results
14	4.87	5.07	4.64	7.98	838	6.82	O=C(NO)c1ccc(CN2CC(=O)N(Cc3cccc(Cl)c3)[C@H](Cc3ccccc3)C2=O)cc1	IC50 at 72 hrs [4]: > 100 µM
–	5.03	–	< 4.00	–	–	–	O=C(CCCCCCNC(=O)c1cnc(N(c2ccccc2)c2ccccc2)nc1)NO [RICOLINOSTAT]	half-life at 0.5 µM [5]: 7.5 h
0.9	–	5.14	–	7.76	411	7.81	O=C1CN(Cc2ccc(C(=O)NO)cc2)C(=O)[C@H](Cc2ccccc2)N1	–
–	–	–	–	–	–	–	COc1cccc2c1C(=O)c1c(O)c3c(c(O)c1C2=O)C[C@@](O)(C(=O)CO)C[C@@H]3O[C@H]1C[C@H](N)[C@H](O)[C@H](C)O1 [DOXORUBICIN HYDROCHLORIDE]	pIC50 (A549 [6]): 6.59; pIC50 (A549 [7]): 6.82
–	–	5.19	–	8.18	–	6.95	O=C1CN(Cc2ccc(C(=O)NO)cc2)C(=O)[C@H](Cc2c[nH]c3ccccc23)N1	–
–	–	5.75	–	–	–	5.70	O=C(NO)c1ccc(CC(=O)N(CCO)c2ccccc2)cc1	–
–	–	–	–	–	–	–	CC(=O)[C@H](Cc1cnc[nH]1)NC(=O)[C@H](CCCN=C(N)N)NC(=O)[C@H](CCCCCC(=O)NO)NC(=O)CNC(=O)CN (H-GG[Asu](NHOH)R-X1)	pIC50 [8]: 6.47
–	–	–	–	5.38	–	–	O=C1CN(Cc2cccc(C(=O)NO)c2)C(=O)[C@H](Cc2ccccc2)N1	inhibition (Histone deacetylase 1): inactive; inhibition [9]: inactive
11	–	5.04	–	7.93	786	6.89	O=C(NO)c1ccc(CN2CC(=O)N(Cc3ccc(Cl)cc3)[C@H](Cc3ccccc3)C2=O)cc1	–
4	4.26	5.08	4.06	8.06	959	7.51	O=C1CN(Cc2ccc(C(=O)NO)cc2)C(=O)[C@@H](Cc2ccccc2)N1	IC50 at 72 hrs [4]: > 100 µM
16	4.92	5.08	4.63	8.00	823	6.79	O=C(NO)c1ccc(CN2CC(=O)N(Cc3ccccc3Cl)[C@H](Cc3ccccc3)C2=O)cc1	half-life at 0.5 µM [5]: 10.1 h; IC50 at 72 hrs [4]: > 100 µM
12	–	5.09	–	7.86	591	6.77	COc1cccc(CN2C(=O)CN(Cc3ccc(C(=O)NO)cc3)C(=O)[C@H]2Cc2ccccc2)c1	–
–	–	–	–	7.78	–	–	CN1C(=O)CN(Cc2ccc(C(=O)NO)cc2)C(=O)C1Cc1ccccc1 (racemic)	–
